Compound activity (PubChem BioAssay)
In the library only some 2.3% were active in any assay of this set; here they are far more common.
TRPC4 act = opens the mouse TRPC4 cation channel; Q9QUQ5; HEK293 TRPC4beta/mu-opioid, Fluo4 calcium fluorescence; active compounds read high; B-score at 10 µM; 0.49% of 310,000 active;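 active = B-score above 5 SD of library B-scores, and initial fluorescence ratio not above library mean plus 5 SD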;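 note: positive B-score marks a calcium rise read as TRPC4 activation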
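Material: HEK293 stable line with TRPC4beta plus mu-opioid receptor; technique: Fluo4 calcium-sensitive dye fluorescence, kinetic, 1 Hz baseline; timing: Fluo4 dye loading 45 min at room temperature, 110 s recording; controls: assay buffer as low control, maximal DAMGO as high control; read-out: integrated baseline-normalised fluorescence ratio, converted to per-well B score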
TRPC6 activator = mouse TRPC6 channel activation. HEK293-TRPC6 membrane potential dye fluorescence; active compounds read high. 0.13% of 310,000 active. Q61143. B-score at 10 µM;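 active = B-score of the integrated fluorescence ratio above library mean plus 3 SD, and starting fluorescence ratio within library mean plus 5 SD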;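 note: higher score means more depolarization so channel activation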
TRPC4 potent = TRPC4 (mouse) allosteric potentiation; Q9QUQ5; HEK293 TRPC4beta/mu-opioid, DAMGO EC20, Fluo-4 Ca2+ flux; active compounds read high; B-score at 10 µM; 0.42% of 310,000 active; AID 2227;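 active = B-score of calcium response area above 5 SD of library B-scores, with initial fluorescence ratio within 5 SD of library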
TRPC4 block = TRPC4 (mouse) channel inhibition; 0.39% of 300,000 active; Q9QUQ5; HEK293 TRPC4beta/mu-opioid, DAMGO-evoked Fluo4 calcium flux; active compounds read low; AID 2247; B-score at 10 µM;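 active = B-score over 3 SD under the library average, no early fluorescence shift, positive overall ratio signal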
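Assay system: Stable TRPC4beta/mu-opioid receptor HEK293 cells | Reagent: DAMGO in two steps, submaximal then maximal | Compound dosing: Single concentration per test compound | Signal: Fluo4 Ca2+ flux fluorescence | Evaluation: Per-well B score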
TRPC6 inh = blocks the mouse TRPC6 cation channel; HEK293-TRPC6, membrane potential dye, ACh-evoked depolarization; active compounds read low; B-score at 10 µM; 1.1% of 310,000 active; AID 2553;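 active = B-score under library mean minus 3 SD, initial fluorescence not abnormally high, positive integrated signal ratio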;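 note: B-score derived from integrated fluorescence ratio over the kinetic read; more negative B-score means stronger inhibition of depolarization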
HEK293 MPD ctr = checks TRPC6 modulator effects in parental HEK293 cells | membrane potential signal change, % at 10 µM | membrane potential dye fluorescence | AID 488924 | 51% of 2,400 active | shares compounds with TRPC6 inh;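 active = membrane potential signal moves up or down beyond 5 SD from buffer-only wells, on both duplicate plates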
HEK293 MPD ctr 2 = second counter-screen for TRPC6 modulators: effect in parental HEK293 cells | AID 488926 | shares compounds with TRPC6 inh | inhibition, % at 10 µM | membrane potential dye fluorescence; after compound, maximal acetylcholine stimulation | 14% of 2,400 active;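 active = membrane potential signal drops by more than 5 SD from the mean control signal, in both duplicate plates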
TRPC4/MOR mod = selectivity of TRPC6 modulators against mouse TRPC4. shares compounds with TRPC6 inh. HEK293 TRPC4/mu-opioid, membrane potential fluorescence. percent change from control (negative = decrease, positive = increase), % at 10 µM. 69% of 2,400 active. AID 488927;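 active = membrane potential signal moved up or down beyond 5 SD of buffer control wells, in both duplicate plates, actives on both sides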
TRPC4/MOR inh 2 = second check of whether TRPC6 modulators also affect mouse TRPC4; shares compounds with TRPC6 inh; HEK293 TRPC4/mu-opioid, membrane potential dye fluorescence; stimulated with maximal-effect DAMGO; inhibition, % at 10 µM; 55% of 2,400 active;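 active = drop in membrane potential signal beyond 5 SD of the control wells in both duplicate plates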;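 note: TRPC4 counter screen for TRPC6 hits run under conditions tuned for TRPC6 not TRPC4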
TRPC6 inh conf = confirmation of mouse TRPC6 inhibitors | shares compounds with TRPC6 inh | HEK293-TRPC6, membrane potential dye, ACh-evoked depolarization | inhibition, % at 10 µM | 43% of 3,300 active;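 active = fluorescence ratio falls more than 5 SD below the full-stimulation control mean, in both duplicate runs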;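 note: integrated fluorescence ratio of peak minus minimum over baseline after agonist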
TRPC6 act confirm = confirmation of mouse TRPC6 activators. shares compounds with TRPC6 inh. HEK293-TRPC6 membrane potential dye fluorescence, FDSS. activation, % at 10 µM. 11% of 2,800 active;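 active = ratio signal rise beyond 5 SD above unstimulated control wells' mean, seen in both duplicate runs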
Numbers stand for hits.

For COc1ccc(-c2cc3nc(C)cc(-c4ccc(OC)cc4)n3n2)cc1 the results were TRPC4 act inactive, TRPC6 activator inactive, TRPC4 potent inactive, TRPC4 block inactive and TRPC6 inh inactive.
Screening NS(=O)(=O)c1ccc(CCNCc2cc(Cl)ccc2OCc2ccccc2)cc1 returned TRPC4 act inactive, TRPC6 activator inactive, TRPC4 potent inactive, TRPC4 block inactive and TRPC6 inh inactive.
Screening COc1ccc(/C=N/NC(=O)OC(C)(C)C)cc1OC returned TRPC4 act inactive, TRPC6 activator inactive, TRPC4 potent inactive, TRPC4 block inactive and TRPC6 inh inactive.
For CCOC(=O)c1ccc2c(c1)n(CCCS(=O)(=O)[O-])c(/C=C/c1ccc(Cl)cc1)[n+]2CC the results were TRPC4 act inactive, TRPC6 activator inactive, TRPC4 potent inactive, TRPC4 block inactive, TRPC6 inh -7.41, HEK293 MPD ctr -333.0%, HEK293 MPD ctr 2 inactive, TRPC4/MOR mod -60.0%, TRPC4/MOR inh 2 61.0%, TRPC6 inh conf 58.5% and TRPC6 act confirm inactive.
C(=N\Nc1nc2ccccc2[nH]1)/c1c[nH]c2ccccc12 was read as TRPC4 act inactive, TRPC6 activator inactive, TRPC4 potent inactive, TRPC4 block inactive, TRPC6 inh -9.7, HEK293 MPD ctr -105%, HEK293 MPD ctr 2 inactive, TRPC4/MOR mod -26%, TRPC4/MOR inh 2 74%, TRPC6 inh conf 56% and TRPC6 act confirm inactive.
Screening COC(=O)CNC(c1ccccc1Cl)c1cc(Br)ccc1NS(=O)(=O)c1ccc(C)cc1 (stereo unspecified) returned TRPC4 act inactive, TRPC6 activator inactive, TRPC4 potent inactive, TRPC4 block inactive and TRPC6 inh inactive.
For Cc1c(Cl)cccc1NC(=O)CNCc1ccccc1F the results were TRPC4 act inactive, TRPC6 activator inactive, TRPC4 potent inactive, TRPC4 block inactive, TRPC6 inh -5.3, HEK293 MPD ctr inactive, HEK293 MPD ctr 2 inactive, TRPC4/MOR mod 18%, TRPC4/MOR inh 2 inactive and TRPC6 inh conf inactive.
For COc1cccc2c3c(c(C)nc12)CCN3c1ccccc1 the results were TRPC4 act inactive, TRPC6 activator inactive, TRPC4 potent inactive, TRPC4 block inactive, TRPC6 inh -8.5, HEK293 MPD ctr -182%, HEK293 MPD ctr 2 inactive, TRPC4/MOR mod -33%, TRPC4/MOR inh 2 72%, TRPC6 inh conf 68% and TRPC6 act confirm inactive.
